Some results are limits rather than exact numbers.

For experiment [1], the target named is T1, Protein kinase C epsilon type (Homo sapiens, UniProt Q02156).
T1 sequence (Q02156 whole entry): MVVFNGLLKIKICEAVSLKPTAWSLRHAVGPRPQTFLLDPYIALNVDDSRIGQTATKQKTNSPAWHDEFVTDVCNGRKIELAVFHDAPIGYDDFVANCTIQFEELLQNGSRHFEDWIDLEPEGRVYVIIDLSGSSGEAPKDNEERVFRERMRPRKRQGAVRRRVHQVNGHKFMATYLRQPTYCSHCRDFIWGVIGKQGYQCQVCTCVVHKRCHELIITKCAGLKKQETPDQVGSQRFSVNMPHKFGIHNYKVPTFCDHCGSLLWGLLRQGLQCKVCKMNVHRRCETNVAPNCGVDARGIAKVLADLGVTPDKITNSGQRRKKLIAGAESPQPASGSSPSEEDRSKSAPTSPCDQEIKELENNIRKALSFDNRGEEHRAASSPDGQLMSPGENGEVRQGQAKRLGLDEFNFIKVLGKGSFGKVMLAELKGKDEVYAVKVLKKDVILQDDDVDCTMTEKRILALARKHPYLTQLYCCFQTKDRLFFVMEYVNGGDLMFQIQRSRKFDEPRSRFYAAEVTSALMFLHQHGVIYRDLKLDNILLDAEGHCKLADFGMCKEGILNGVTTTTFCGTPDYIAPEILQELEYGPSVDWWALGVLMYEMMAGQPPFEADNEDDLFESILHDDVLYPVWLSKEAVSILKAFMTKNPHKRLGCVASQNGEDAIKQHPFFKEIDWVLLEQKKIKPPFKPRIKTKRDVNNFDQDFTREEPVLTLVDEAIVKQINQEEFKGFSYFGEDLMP
Briefly: Displacement of [3H]PDBu from full length recombinant human PKCepsilon expressed in baculovirus expression system after 5 mins by scintillation counting. In short, it runs like this:
(§1)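 Competition of [3H]PDBu binding by polyethylene glycol precipitation, with 100 µg/ml phosphatidylserine and ≤0.003% Triton X-100, 5 min at 37 °C. Proteins: full-length purified human PKCα, PKCε; full-length RasGRP1; MBP-RasGRP3 from E. coli BL21(DE3) induced with 0.3 mM IPTG 6 h at room temperature. Ki mean ± SEM of ≥2 experiments, triplicate points.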
In general terms: Loss of bound radioactivity is the signal in a displacement assay; it reports binding, not function.

For experiment [2], the target named is Protein kinase C alpha type (Homo sapiens, UniProt P17252). Nature of the experiment: Displacement of [3H]PDBu from full length recombinant human PKCalpha expressed in baculovirus expression system after 5 mins by scintillation counting. In a few lines: as §1
Experiment [3] concerns the target T2, Ras guanyl-releasing protein 3 (Homo sapiens, UniProt Q8IV61).
T2 sequence (Q8IV61 whole entry): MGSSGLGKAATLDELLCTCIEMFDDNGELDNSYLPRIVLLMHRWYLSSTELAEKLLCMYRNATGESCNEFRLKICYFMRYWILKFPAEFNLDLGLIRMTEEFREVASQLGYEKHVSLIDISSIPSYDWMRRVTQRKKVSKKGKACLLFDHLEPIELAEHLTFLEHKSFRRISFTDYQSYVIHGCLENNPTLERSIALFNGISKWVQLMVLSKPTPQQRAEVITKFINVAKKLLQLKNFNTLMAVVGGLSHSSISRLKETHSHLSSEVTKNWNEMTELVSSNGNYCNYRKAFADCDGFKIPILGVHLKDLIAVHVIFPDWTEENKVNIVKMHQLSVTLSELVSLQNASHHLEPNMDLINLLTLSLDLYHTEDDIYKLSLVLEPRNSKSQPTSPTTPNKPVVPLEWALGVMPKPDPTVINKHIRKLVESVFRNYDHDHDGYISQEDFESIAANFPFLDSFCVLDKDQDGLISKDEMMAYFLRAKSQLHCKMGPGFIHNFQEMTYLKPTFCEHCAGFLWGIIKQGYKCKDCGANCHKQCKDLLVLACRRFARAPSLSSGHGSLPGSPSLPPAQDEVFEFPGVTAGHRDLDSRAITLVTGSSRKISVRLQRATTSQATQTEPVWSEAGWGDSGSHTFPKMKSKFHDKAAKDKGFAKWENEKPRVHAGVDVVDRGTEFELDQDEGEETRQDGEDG
Nature of the experiment: Displacement of [3H]PDBu from full length MBP-tagged human RasGRP3 expressed in Escherichia coli BL21 (DE3) after 5 mins by scintillation counting. In a few lines: as §1

Take `Cn1nc(/C=C2\CC(CO)(COC(=O)C(C)(C)C)OC2=O)c2ccccc21` (configuration not stated): the inhibitory constant (Ki) was determined as 131 nM in experiment [1], 184 nM in experiment [2] and 7.22 nM in experiment [3].
In the same order, the values of `COc1ccc(/C=C2\CC(CO)(COC(=O)c3ccc(OC)cc3)OC2=O)cc1` (configuration not stated) are 13.4 nM, 84.7 nM and 4.17 nM.
The like results for `Cn1cc(/C=C2\CC(CO)(COC(=O)C3CCCCC3)OC2=O)c2ccccc21` (configuration not stated) were, in that order, 98.2 nM, 112 nM and 2.86 nM.
In the same order, the values of `COc1ccc(C(=O)OCC2(CO)C/C(=C\c3ccc(Cl)cc3)C(=O)O2)cc1` (configuration not stated) are 7.1 nM, 27.6 nM and 2.25 nM.
With `CC(C)(C)C(=O)OCC1(CO)C/C(=C\c2ccccn2)C(=O)O1` (configuration not stated), the inhibition constant Ki amounted to 1120 nM in experiment [1], 3640 nM in experiment [2] and 192 nM in experiment [3].
The like results for `Cn1cc(/C=C2\CC(CO)(COC(=O)c3ccc(Cl)cc3)OC2=O)c2ccccc21` (configuration not stated) were, in that order, 208 nM, 146 nM and 11.2 nM.
In the same order, the values of `CN(C)c1ccc(C(=O)OCC2(CO)C/C(=C\c3ccccn3)C(=O)O2)cc1` (configuration not stated) are 328 nM, 1480 nM and 271 nM.
In the same order, the values of `O=C1OC(CO)(COC(=O)c2ccc(Cl)cc2)C/C1=C\c1ccccn1` (configuration not stated) are 92.3 nM, 383 nM and 29 nM.
For `CC(C)CC(CC(C)C)C(=O)OCC1(CO)C/C(=C\c2cn(C)c3ccccc23)C(=O)O1` (configuration not stated), the Ki in experiment [1] came out at 41.5 nM; in experiment [2] it was 39 nM; in experiment [3], 5.07 nM.
`Cn1cc(/C=C2\CC(CO)(COC(=O)/C=C/c3ccccn3)OC2=O)c2ccccc21` (configuration not stated): the inhibition constant Ki was 3410 nM in experiment [1], 2310 nM in experiment [2] and 69.7 nM in experiment [3].
The like results for `O=C1OC(CO)(COC(=O)c2ccc(Cl)cc2)C/C1=C\c1ccc(Cl)cc1` (configuration not stated) were, in that order, 6.51 nM, 25.2 nM and 2.69 nM.
In the same order, the values of `COc1ccc(C(=O)OCC2(CO)C/C(=C\c3cn(C)c4ccccc34)C(=O)O2)cc1` (configuration not stated) are 380 nM, 446 nM and 26.5 nM.
In the same order, the values of `Cn1cc(/C=C2\CC(CO)(COC(=O)C3CCC(C(C)(C)C)CC3)OC2=O)c2ccccc21` (configuration not stated) are 42 nM, 31.3 nM and 2.15 nM.
`CN(C)c1ccc(/C=C2\CC(CO)(COC(=O)c3ccc(N(C)C)cc3)OC2=O)cc1` (configuration not stated): the values for the inhibition constant Ki in experiment [1], in experiment [2] and in experiment [3] were 39.4 nM, 252 nM and 26.8 nM, respectively.
In the same order, the values of `COc1ccc(/C=C2\CC(CO)(COC(=O)c3ccc(Cl)cc3)OC2=O)cc1` (configuration not stated) are 6.8 nM, 30.1 nM and 1.54 nM.
The like results for `CC(C)(C)C(=O)OCC1(CO)C/C(=C/c2csc3ccccc23)C(=O)O1` (configuration not stated) were, in that order, 12.5 nM, 37 nM and 4.26 nM.
In the same order, the values of `CCCCn1cc(/C=C2\CC(CO)(COC(=O)C(C)(C)C)OC2=O)c2ccccc21` (configuration not stated) are 19.2 nM, 25.6 nM and 1.87 nM.
As to `COc1ccc(/C=C2\CC(CO)(COC(=O)C(C)(C)C)OC2=O)cc1` (configuration not stated), the Ki in experiment [1] was 10.1 nM; in experiment [2] it was 72 nM; in experiment [3], 1.09 nM.
Take `Cn1cc(/C=C2\CC(CO)(COC(=O)C(C)(C)C)OC2=O)c2cc(Cl)ccc21` (configuration not stated): the values for the Ki in experiment [1], in experiment [2] and in experiment [3] were 39.3 nM, 42.3 nM and 1.01 nM, respectively.
In the same order, the values of `CC(C)(C)C(=O)OCC1(CO)C/C(=C\c2csc3ccccc23)C(=O)O1` (configuration not stated) are 8.17 nM, 28.8 nM and 1.67 nM.
In the same order, the values of `CC(C)(C)C(=O)OCC1(CO)C/C(=C\c2ccc(Cl)cc2)C(=O)O1` (configuration not stated) are 2.57 nM, 13.6 nM and 0.53 nM.
The like results for `CC(C)(C)C(=O)OCC1(CO)C/C(=C\c2coc3ccccc23)C(=O)O1` (configuration not stated) were, in that order, 35.3 nM, 114 nM and 2.8 nM.
`Cn1cc(/C=C2/CC(CO)(COC(=O)C(C)(C)C)OC2=O)c2cc(Cl)ccc21` (configuration not stated): the figures for the Ki in experiment [1], in experiment [2] and in experiment [3] were 104 nM, 79.1 nM and 4.32 nM, respectively.
In the same order, the values of `Cn1cc(/C=C/C(=O)OCC2(CO)C/C(=C\c3cn(C)c4ccccc34)C(=O)O2)c2ccccc21` (configuration not stated) are 780 nM, 375 nM and 15.7 nM.
In the same order, the values of `Cn1cc(/C=C2\CC(CO)(COC(=O)/C=C/c3ccccc3)OC2=O)c2ccccc21` (configuration not stated) are 672 nM, 439 nM and 25 nM.
In the same order, the values of `COc1ccc(C(=O)OCC2(CO)C/C(=C\c3ccc(N(C)C)cc3)C(=O)O2)cc1` (configuration not stated) are 18.2 nM, 128 nM and 7.48 nM.
Consider `CCCC(CCC)C(=O)OCC1(CO)C/C(=C\c2cn(C)c3ccccc23)C(=O)O1` (configuration not stated), for which the inhibitory constant (Ki) in experiment [1] was determined as 42.8 nM; in experiment [2], 31.7 nM; in experiment [3], 0.84 nM.
In the same order, the values of `COc1ccc(C(=O)OCC2(CO)C/C(=C\c3ccccn3)C(=O)O2)cc1` (configuration not stated) are 199 nM, 1190 nM and 89.7 nM.
In the same order, the values of `COc1ccc2c(c1)c(/C=C1\CC(CO)(COC(=O)C(C)(C)C)OC1=O)cn2C` (configuration not stated) are 208 nM, 249 nM and 4.76 nM.
In the same order, the values of `CC(C)Cn1cc(/C=C2\CC(CO)(COC(=O)C(C)(C)C)OC2=O)c2ccccc21` (configuration not stated) are 19.4 nM, 15.6 nM and 3.03 nM.
Turning to `CN(C)c1ccc(C(=O)OCC2(CO)C/C(=C\c3ccc(Cl)cc3)C(=O)O2)cc1` (configuration not stated), the Ki in experiment [1] was found to be 9.5 nM; in experiment [2], 30.4 nM; in experiment [3] it was 2.73 nM.
Regarding `CCCCCCC(=O)OCC1(CO)C/C(=C\c2cn(C)c3ccccc23)C(=O)O1` (configuration not stated), the Ki in experiment [1] was 122 nM; in experiment [2], 135 nM; in experiment [3], 5.3 nM.
The like results for `CC(C)(C)C(=O)OCC1(CO)C/C(=C/c2coc3ccccc23)C(=O)O1` (configuration not stated) were, in that order, 73.3 nM, 62.5 nM and 11.7 nM.
The like results for `COc1ccc(/C=C2\CC(CO)(COC(=O)c3ccc(N(C)C)cc3)OC2=O)cc1` (configuration not stated) were, in that order, 18.3 nM, 82.2 nM and 7 nM.
Turning to `Cn1cc(/C=C2/CC(CO)(COC(=O)C(C)(C)C)OC2=O)c2cc([N+](=O)[O-])ccc21` (configuration not stated), the Ki in experiment [1] was more than 30000 nM; in experiment [2], more than 30000 nM; in experiment [3], 1390 nM.
Regarding `Cn1cc(/C=C2\CC(CO)(COC(=O)C(C)(C)C)OC2=O)c2cc([N+](=O)[O-])ccc21` (configuration not stated), the Ki was more than 30000 nM in experiment [1], more than 30000 nM in experiment [2] and 3490 nM in experiment [3].
On to `CN(C)c1ccc(/C=C2\CC(CO)(COC(=O)c3ccc(Cl)cc3)OC2=O)cc1` (configuration not stated), for which the inhibition constant Ki turned out to be 6.39 nM in experiment [1], 25.4 nM in experiment [2] and 1.81 nM in experiment [3].
In the same order, the values of `CN(C)c1ccc(C(=O)OCC2(CO)C/C(=C\c3cn(C)c4ccccc34)C(=O)O2)cc1` (configuration not stated) are 220 nM, 186 nM and 18.2 nM.
The like results for `CC(C)(C)C(=O)OCC1(CO)C/C(=C\c2cn(CC3CC3)c3ccccc23)C(=O)O1` (configuration not stated) were, in that order, 60.6 nM, 29 nM and 3.58 nM.

Usually Ki stands for a dissociation constant, usually derived from enzyme kinetics or from competition with a known ligand.

(Values after ChEMBL document CHEMBL4130626, “α-Arylidene Diacylglycerol-Lactones (DAG-Lactones) as Selective Ras Guanine-Releasing Protein 3 (RasGRP3) Ligands” (J Med Chem, 2018).)
